Here are results for 26 compounds from ChEMBL document CHEMBL1208767, “Synthesis and structure-activity relationship of N-(3-azabicyclo[3.1.0]hex-6-ylmethyl)-5-(2-pyridinyl)-1,3-thiazol-2-amines derivatives as NPY Y5 antagonists” (Bioorg Med Chem Lett, 2010).

Values after ≈ are worked out from the molar mass of the structure shown.

For series [1], the target named is T1, Neuropeptide Y receptor type 5 (Homo sapiens, UniProt Q15761).
T1 sequence (Q15761 whole entry): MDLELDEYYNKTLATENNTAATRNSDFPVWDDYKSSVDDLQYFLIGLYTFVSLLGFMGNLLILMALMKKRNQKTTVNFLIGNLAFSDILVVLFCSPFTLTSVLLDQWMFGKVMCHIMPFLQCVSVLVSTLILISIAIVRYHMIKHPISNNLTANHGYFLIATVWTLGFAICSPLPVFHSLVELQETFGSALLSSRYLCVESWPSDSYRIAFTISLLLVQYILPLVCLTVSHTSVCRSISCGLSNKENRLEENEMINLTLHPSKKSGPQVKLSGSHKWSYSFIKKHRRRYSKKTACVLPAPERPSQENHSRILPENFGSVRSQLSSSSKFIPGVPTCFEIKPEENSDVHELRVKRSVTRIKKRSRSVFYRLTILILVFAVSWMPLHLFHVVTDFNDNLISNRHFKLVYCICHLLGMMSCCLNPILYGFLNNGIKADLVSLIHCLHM
Kind of series: Antagonist activity at human NPY Y5 receptor expressed in HEK293 cells assessed as inhibition of calcium level by FLIPR assay. The series is classed as functional, cell-based. Put shortly: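 Functional antagonism measured at the human Y5 receptor stably expressed in HEK293 cells, by FLIPR calcium read-out in 384-well format. Results expressed as fpKi. At least two replicates; each determination within 0.3 log units of the mean.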

Series [2] is described as follows: Oral bioavailability in rat at 1 mg/kg, po by cassette dosing. The series is classed as ADME, organism-based. To be noted: in vivo. A digest of the protocol: (§1)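 Rats dosed at 0.5 mg/kg iv and 1 mg/kg po.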
Series [3] can be described thus: Solubility of the compound by high throughput chemiluminescent nitrogen detection method. It counts as physicochemical.
Another series concerns the target Cytochrome P450 2C9 (Homo sapiens, UniProt P11712). Kind of series: Inhibition of CYP2C9. The series is classed as ADME.
The next series concerns the target Cytochrome P450 2C19 (Homo sapiens, UniProt P33261). The series is described as follows: Inhibition of CYP2C19. It counts as ADME.
A further series addresses Cytochrome P450 3A4 (Homo sapiens, UniProt P08684). Kind of series: Inhibition of CYP3A4. It counts as ADME.
Series [4] is described as follows: Ratio of drug level in brain to blood in rat at 0.5 mg/kg, iv after 1 hr by cassette dosing. Also noted: dose 0.5 mg/kg, route intravenous. It counts as ADME, organism-based. As to conditions: read-out: BBR. Put shortly: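 Rats dosed at 0.5 mg/kg iv; brain and blood levels taken 1 h after iv dosing.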
In another series the target is T2, Cytochrome P450 1A2 (Homo sapiens, UniProt P05177).
T2 sequence (P05177 whole entry): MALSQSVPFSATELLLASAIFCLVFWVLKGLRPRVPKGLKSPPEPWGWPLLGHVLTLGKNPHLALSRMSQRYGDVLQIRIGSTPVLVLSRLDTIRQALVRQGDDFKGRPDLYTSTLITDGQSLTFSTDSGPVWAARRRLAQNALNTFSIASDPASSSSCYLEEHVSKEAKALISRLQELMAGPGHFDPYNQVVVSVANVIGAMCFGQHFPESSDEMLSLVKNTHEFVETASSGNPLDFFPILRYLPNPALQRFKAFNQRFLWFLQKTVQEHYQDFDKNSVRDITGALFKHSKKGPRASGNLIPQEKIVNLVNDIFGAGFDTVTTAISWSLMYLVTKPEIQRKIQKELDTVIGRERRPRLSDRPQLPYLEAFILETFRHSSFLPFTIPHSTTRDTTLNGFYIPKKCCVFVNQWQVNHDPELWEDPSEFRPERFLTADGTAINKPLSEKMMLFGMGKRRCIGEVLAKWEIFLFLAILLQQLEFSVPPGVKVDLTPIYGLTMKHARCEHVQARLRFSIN
Kind of series: Inhibition of CYP1A2. The series is classed as ADME.

Series [5] can be described thus: Blood clearance in rat at 0.5 mg/kg, iv and 1 mg/kg, po by cassette dosing. The series is classed as ADME, organism-based. Put shortly: as §1
For a further series, the system named is Rattus norvegicus. Kind of series: Whole blood binding in rat at 0.5 mg/kg, iv and 1 mg/kg, po by equilibrium dialysis assay. It counts as ADME, organism-based. To be noted: in vivo. For orientation: In equilibrium dialysis only unbound substance equilibrates across the membrane.
In series [6] the target is Voltage-gated inwardly rectifying potassium channel KCNH2 (Homo sapiens, UniProt Q12809). The series is described as follows: Inhibition of human ERG.
Sequence of Voltage-gated inwardly rectifying potassium channel KCNH2 (Q12809 whole entry): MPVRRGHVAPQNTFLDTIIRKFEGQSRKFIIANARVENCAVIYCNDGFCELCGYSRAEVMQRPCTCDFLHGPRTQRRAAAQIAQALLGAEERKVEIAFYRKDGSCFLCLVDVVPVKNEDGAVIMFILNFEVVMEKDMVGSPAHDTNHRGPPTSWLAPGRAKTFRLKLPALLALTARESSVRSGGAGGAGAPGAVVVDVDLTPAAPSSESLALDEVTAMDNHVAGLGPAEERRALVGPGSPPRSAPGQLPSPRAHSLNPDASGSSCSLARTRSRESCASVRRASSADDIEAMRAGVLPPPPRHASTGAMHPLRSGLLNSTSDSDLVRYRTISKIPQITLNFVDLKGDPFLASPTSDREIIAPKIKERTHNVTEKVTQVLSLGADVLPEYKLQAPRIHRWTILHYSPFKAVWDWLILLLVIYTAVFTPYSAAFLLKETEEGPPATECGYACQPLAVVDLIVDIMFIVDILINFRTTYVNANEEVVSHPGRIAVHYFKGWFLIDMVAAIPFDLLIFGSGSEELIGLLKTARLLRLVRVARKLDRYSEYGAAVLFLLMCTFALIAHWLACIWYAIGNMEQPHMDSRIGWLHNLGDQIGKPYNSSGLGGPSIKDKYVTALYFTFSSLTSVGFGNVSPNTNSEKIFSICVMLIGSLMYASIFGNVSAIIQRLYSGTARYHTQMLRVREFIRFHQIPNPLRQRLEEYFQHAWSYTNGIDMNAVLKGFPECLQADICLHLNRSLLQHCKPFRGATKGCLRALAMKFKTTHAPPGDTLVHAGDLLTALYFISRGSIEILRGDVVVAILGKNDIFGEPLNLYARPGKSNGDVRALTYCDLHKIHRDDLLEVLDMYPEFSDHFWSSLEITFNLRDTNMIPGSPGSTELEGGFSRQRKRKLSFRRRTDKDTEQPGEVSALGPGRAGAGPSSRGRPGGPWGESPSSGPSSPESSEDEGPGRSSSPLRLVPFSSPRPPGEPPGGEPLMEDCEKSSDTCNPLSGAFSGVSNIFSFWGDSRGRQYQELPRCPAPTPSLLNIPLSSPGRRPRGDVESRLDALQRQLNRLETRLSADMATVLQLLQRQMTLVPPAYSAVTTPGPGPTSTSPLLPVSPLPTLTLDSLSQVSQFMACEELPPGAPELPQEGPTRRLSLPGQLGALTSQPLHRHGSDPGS
For series [7], the target named is T3, Neuropeptide Y receptor type 1 (Homo sapiens, UniProt P25929).
T3 sequence (P25929 whole entry): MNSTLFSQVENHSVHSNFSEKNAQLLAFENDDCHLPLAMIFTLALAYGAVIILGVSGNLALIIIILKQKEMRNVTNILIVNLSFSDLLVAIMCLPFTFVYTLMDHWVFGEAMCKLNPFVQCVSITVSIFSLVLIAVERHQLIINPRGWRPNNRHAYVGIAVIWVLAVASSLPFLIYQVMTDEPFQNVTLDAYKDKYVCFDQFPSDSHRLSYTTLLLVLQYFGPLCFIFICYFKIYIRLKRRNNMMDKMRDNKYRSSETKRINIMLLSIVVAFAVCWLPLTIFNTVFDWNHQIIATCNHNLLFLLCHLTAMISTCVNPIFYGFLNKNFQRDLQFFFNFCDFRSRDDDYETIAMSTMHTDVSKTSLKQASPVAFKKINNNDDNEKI
The series is described as follows: Antagonist activity at human NPY Y1 receptor expressed in HEK293 cells assessed as inhibition of calcium level by FLIPR assay. It counts as functional, cell-based.

The target of series [8] is T4, Neuropeptide Y receptor type 2 (Homo sapiens, UniProt P49146).
T4 sequence (P49146 whole entry): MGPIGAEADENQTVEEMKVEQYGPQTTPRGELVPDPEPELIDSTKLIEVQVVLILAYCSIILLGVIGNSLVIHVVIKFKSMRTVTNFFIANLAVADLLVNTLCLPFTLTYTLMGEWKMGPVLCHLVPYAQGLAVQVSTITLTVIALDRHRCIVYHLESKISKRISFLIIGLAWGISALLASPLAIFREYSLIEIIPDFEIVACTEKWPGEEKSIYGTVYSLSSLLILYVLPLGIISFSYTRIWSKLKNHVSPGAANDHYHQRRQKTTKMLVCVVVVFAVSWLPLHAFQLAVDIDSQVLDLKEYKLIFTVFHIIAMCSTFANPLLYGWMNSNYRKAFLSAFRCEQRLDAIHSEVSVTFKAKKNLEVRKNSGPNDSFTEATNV
The series is described as follows: Antagonist activity at human NPY Y2 receptor expressed in HEK293 cells assessed as inhibition of calcium level by FLIPR assay. The series is classed as functional, cell-based.

Sequence of Cytochrome P450 3A4 (P08684 whole entry): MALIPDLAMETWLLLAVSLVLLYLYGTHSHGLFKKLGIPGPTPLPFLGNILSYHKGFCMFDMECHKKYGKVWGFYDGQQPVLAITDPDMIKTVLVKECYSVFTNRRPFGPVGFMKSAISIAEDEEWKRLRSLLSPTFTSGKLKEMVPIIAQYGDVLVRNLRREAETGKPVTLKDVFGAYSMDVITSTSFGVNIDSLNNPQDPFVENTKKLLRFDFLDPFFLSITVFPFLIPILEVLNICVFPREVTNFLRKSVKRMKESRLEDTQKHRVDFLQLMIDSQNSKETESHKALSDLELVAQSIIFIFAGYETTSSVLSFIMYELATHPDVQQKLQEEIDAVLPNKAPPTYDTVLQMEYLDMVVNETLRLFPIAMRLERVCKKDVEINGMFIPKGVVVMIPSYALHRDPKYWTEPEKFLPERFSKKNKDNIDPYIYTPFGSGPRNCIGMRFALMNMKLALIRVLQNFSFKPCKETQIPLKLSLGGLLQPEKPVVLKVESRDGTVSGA
Sequence of Cytochrome P450 2C9 (P11712 whole entry): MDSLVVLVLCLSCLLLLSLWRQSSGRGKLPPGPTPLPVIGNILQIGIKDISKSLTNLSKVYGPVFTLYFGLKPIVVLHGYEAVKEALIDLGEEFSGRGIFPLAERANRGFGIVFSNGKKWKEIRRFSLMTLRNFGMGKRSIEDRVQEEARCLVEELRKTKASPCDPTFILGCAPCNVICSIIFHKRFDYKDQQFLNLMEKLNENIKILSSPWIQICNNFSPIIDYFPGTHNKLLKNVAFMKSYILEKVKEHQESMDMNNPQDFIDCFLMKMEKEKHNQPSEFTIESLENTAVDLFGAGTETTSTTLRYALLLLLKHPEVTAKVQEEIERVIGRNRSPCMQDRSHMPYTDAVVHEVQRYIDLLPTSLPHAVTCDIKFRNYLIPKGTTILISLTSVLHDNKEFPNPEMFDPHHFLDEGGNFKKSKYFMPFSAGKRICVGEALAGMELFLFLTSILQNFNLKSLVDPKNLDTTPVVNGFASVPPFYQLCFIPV
Sequence of Cytochrome P450 2C19 (P33261 whole entry): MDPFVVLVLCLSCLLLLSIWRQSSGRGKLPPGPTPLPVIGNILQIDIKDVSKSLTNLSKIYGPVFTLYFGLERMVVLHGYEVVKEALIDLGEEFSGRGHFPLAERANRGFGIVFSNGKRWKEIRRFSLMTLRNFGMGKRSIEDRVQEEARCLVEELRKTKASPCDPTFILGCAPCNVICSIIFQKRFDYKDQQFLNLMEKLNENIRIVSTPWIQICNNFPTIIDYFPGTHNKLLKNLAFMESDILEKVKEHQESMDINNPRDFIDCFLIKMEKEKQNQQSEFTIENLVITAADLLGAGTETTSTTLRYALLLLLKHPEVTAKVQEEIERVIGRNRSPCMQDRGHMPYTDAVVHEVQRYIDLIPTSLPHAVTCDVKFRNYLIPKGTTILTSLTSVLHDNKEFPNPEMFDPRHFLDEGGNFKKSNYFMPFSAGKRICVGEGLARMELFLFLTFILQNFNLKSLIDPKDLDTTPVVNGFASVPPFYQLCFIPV

In the case of `O=C(c1ccncc1)N1C[C@@H]2[C@H](CNc3nc(-c4ccccn4)cs3)[C@@H]2C1`, the Ki (in general, a dissociation constant, usually derived from enzyme kinetics or from competition with a known ligand) in [1] is 50.1 nM.
Consider `CC(=O)N1C[C@@H]2[C@H](CNc3nc(-c4ccccn4)cs3)[C@@H]2C1`, for which, in series [1], the Ki was 2510 nM.
Turning to `CC(C)C(=O)N1C[C@@H]2[C@H](CNc3nc(-c4ccccn4)cs3)[C@@H]2C1`, the Ki in series [1] was 2.51 nM. Also, the bioavailability (usually the share of a dose that reaches the circulation, judged against a reference dose that is usually intravenous) in series [2] turned out to be 6%. The solubility (in general, the dissolved amount per volume that the medium holds) in series [3] was found to be 120 µg/mL (≈ 350 µM). In addition, the IC50 on Cytochrome P450 2C9, on Cytochrome P450 2C19, against Cytochrome P450 3A4 and against Cytochrome P450 1A2 was no less than 7000 nM in each case. Moreover, in series [4], the Kp at 1 h was found to be 0.7. Also, the clearance in series [5] stood at 137 mL/min/kg.
For the compound `O=C(c1ccccc1)N1C[C@@H]2[C@@H](CNc3nc(-c4ccccn4)cs3)[C@@H]2C1`, the Ki in series [1] was 12.6 nM.
On the same count and under the same terms, next, `O=C(c1ccccc1)N1C[C@@H]2[C@H](CNc3nc(-c4ccccn4)cs3)[C@@H]2C1`: 2.51 nM; `O=C(c1cccc(F)c1)N1C[C@@H]2[C@H](CNc3nc(-c4ccccn4)cs3)[C@@H]2C1`: 1 nM.
Regarding `O=C(c1cc(F)cc(F)c1)N1C[C@@H]2[C@H](CNc3nc(-c4ccccn4)cs3)[C@@H]2C1`, the Ki in series [1] is 1.58 nM.
As for `O=C(c1cccnc1)N1C[C@@H]2[C@H](CNc3nc(-c4ccccn4)cs3)[C@@H]2C1`, the Ki in series [1] was 5.01 nM.
With `O=C(Cc1ccccc1)N1C[C@@H]2[C@@H](CNc3nc(-c4ccccn4)cs3)[C@@H]2C1`, the Ki in series [1] was 1 nM.
With `O=C(Cc1ccccc1)N1C[C@@H]2[C@H](CNc3nc(-c4ccccn4)cs3)[C@@H]2C1`, the Ki in series [1] is 1 nM.
`CC(C(=O)N1C[C@@H]2[C@H](CNc3nc(-c4ccccn4)cs3)[C@@H]2C1)c1ccccc1` (stereo partly drawn): the Ki in series [1] was 0.398 nM.
Take `O=C(N1C[C@@H]2[C@H](CNc3nc(-c4ccccn4)cs3)[C@@H]2C1)C1(c2ccccc2)CC1`: in [1], the Ki was 0.794 nM.
Still for that read-out and setting: next, `O=C(CCc1ccccc1)N1C[C@@H]2[C@@H](CNc3nc(-c4ccccn4)cs3)[C@@H]2C1`: 6.31 nM; `O=C(CCc1ccccc1)N1C[C@@H]2[C@H](CNc3nc(-c4ccccn4)cs3)[C@@H]2C1`: 0.631 nM.
Turning to `CC(C(=O)N1C[C@@H]2[C@H](CNc3nc(-c4ccccn4)cs3)[C@@H]2C1)C(C)c1ccccc1` (stereo partly drawn), in series [1], the Ki is 5.01 nM.
Turning to `O=C([C@H]1C[C@@H]1c1ccccc1)N1C[C@@H]2[C@H](CNc3nc(-c4ccccn4)cs3)[C@@H]2C1`, the Ki in [1] is 0.794 nM.
For `O=C(C1CCOC1)N1C[C@@H]2[C@H](CNc3nc(-c4ccccn4)cs3)[C@@H]2C1` (stereo partly drawn), the Activity in the series on Rattus norvegicus is 74%. Further, the Ki in series [1] was 7.94 nM. Besides, the IC50 (as a rule, the concentration that gives 50% inhibition) in series [6] was 2000 nM; at Cytochrome P450 2C9, greater than 10000 nM; against Cytochrome P450 2C19 it was greater than 10000 nM; against Cytochrome P450 3A4 it was greater than 10000 nM; against Cytochrome P450 1A2, greater than 10000 nM. This compound also displayed a bioavailability in series [2] of 15%. Also, the Kp at 1 h in series [4] is less than 0.5. In [5], this compound showed a clearance of 98 mL/min/kg.
As to `O=C(C1CCCO1)N1C[C@@H]2[C@H](CNc3nc(-c4ccccn4)cs3)[C@@H]2C1` (stereo partly drawn), the Ki in [1] was 5.01 nM.
Consider `O=C(C1CCOCC1)N1C[C@@H]2[C@H](CNc3nc(-c4ccccn4)cs3)[C@@H]2C1`, for which, in series [1], the Ki is 31.6 nM.
`c1ccc(-c2csc(NC[C@H]3[C@@H]4CNC[C@@H]43)n2)nc1`: the Ki in series [1] was 1000 nM.
`CC(C)CN1C[C@@H]2[C@H](CNc3nc(-c4ccccn4)cs3)[C@@H]2C1`: the Ki in series [1] is 3.98 nM.
Consider `c1ccc(CN2C[C@@H]3[C@H](CNc4nc(-c5ccccn5)cs4)[C@@H]3C2)cc1`, for which the Ki in series [1] is 1.58 nM.
On the same count and under the same terms, next, `Cc1cc(C)cc(CN2C[C@@H]3[C@H](CNc4nc(-c5ccccn5)cs4)[C@@H]3C2)c1`: 3.98 nM; `Fc1cc(F)cc(CN2C[C@@H]3[C@H](CNc4nc(-c5ccccn5)cs4)[C@@H]3C2)c1`: 0.631 nM.
Turning to `CC(c1ccccc1)N1C[C@@H]2[C@H](CNc3nc(-c4ccccn4)cs3)[C@@H]2C1` (stereo partly drawn), in series [1], the Ki is 1.26 nM.
For the compound `FC(F)(F)c1ccc(Nc2nc(-c3ccccn3)cs2)cc1`, the results for the Ki in series [1], in [7] and in [8] were 15.8 nM, greater than 31600 nM and greater than 31600 nM, respectively. The bioavailability in [2] is 30%. The Kp at 1 h in series [4] was 4.2. At Cytochrome P450 1A2, this compound registered an IC50 of less than 100 nM.
